According to ChEMBL document CHEMBL3734675, “Synthesis, antimycobacterial and antibacterial activity of fluoroquinolone derivatives containing an 3-alkoxyimino-4-(cyclopropylanimo)methylpyrrolidine moiety” (2015):
In brackets after ≈: the same amount, converted by molar mass.

Columns and labels:
Format in all cases: functional
[1] = test system: Mycobacterium tuberculosis; assay: Antimycobacterial activity against Mycobacterium tuberculosis H37Rv ATCC 27294 incubated for 7 days by microplate Alamar Blue assay; details: H37Rv ATCC 27294, 168 h
Outline: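 Fluorescence read-out. MIC is the lowest concentration that reduces fluorescence by at least 90% relative to the mean of replicate bacterium-only controls. Isoniazid and rifampicin were included as reference drugs.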

Escherichia coli [2] = assay: Antibacterial activity against Escherichia coli ATCC 25922 after 18 to 24 hrs by two-fold serial dilution method
Outline: (§1)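 Twofold serial dilution in agar media against Gram-positive and Gram-negative strains. Plates incubated at 35 °C for 18–24 h. MIC read as the lowest compound concentration giving complete inhibition of bacterial growth.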

Escherichia coli [3] = assay: Antibacterial activity against extended-spectrum beta-lactamase producing Escherichia coli 14-1 after 18 to 24 hrs by two-fold serial dilution method; outline: as §1
Escherichia coli [4] = assay: Antibacterial activity against extended-spectrum beta-lactamase producing Escherichia coli 14-2 after 18 to 24 hrs by two-fold serial dilution method; outline: as §1
Escherichia coli [5] = assay: Antibacterial activity against Escherichia coli 14-1 after 18 to 24 hrs by two-fold serial dilution method; outline: as §1
Escherichia coli [6] = assay: Antibacterial activity against Escherichia coli 14-2 after 18 to 24 hrs by two-fold serial dilution method; outline: as §1
Klebsiella pneumoniae [7] = assay: Antibacterial activity against extended-spectrum beta-lactamase producing Klebsiella pneumoniae 14-17 after 18 to 24 hrs by two-fold serial dilution method; outline: as §1
Klebsiella pneumoniae [8] = assay: Antibacterial activity against extended-spectrum beta-lactamase producing Klebsiella pneumoniae 14-18 after 18 to 24 hrs by two-fold serial dilution method; outline: as §1
Klebsiella pneumoniae [9] = assay: Antibacterial activity against extended-spectrum beta-lactamase producing Klebsiella pneumoniae 14-19 after 18 to 24 hrs by two-fold serial dilution method; outline: as §1
Klebsiella pneumoniae [10] = assay: Antibacterial activity against Klebsiella pneumoniae 14-1 after 18 to 24 hrs by two-fold serial dilution method; outline: as §1
Klebsiella pneumoniae [11] = assay: Antibacterial activity against Klebsiella pneumoniae 14-2 after 18 to 24 hrs by two-fold serial dilution method; outline: as §1
Klebsiella pneumoniae [12] = assay: Antibacterial activity against Klebsiella pneumoniae 14-3 after 18 to 24 hrs by two-fold serial dilution method; outline: as §1
Klebsiella pneumoniae [13] = assay: Antibacterial activity against Klebsiella pneumoniae 14-4 after 18 to 24 hrs by two-fold serial dilution method; outline: as §1
Pseudomonas aeruginosa [14] = assay: Antibacterial activity against Pseudomonas aeruginosa ATCC 27853 after 18 to 24 hrs by two-fold serial dilution method; outline: as §1
Pseudomonas aeruginosa [15] = assay: Antibacterial activity against Pseudomonas aeruginosa 14-9 after 18 to 24 hrs by two-fold serial dilution method; outline: as §1
Pseudomonas aeruginosa [16] = assay: Antibacterial activity against Pseudomonas aeruginosa 14-14 after 18 to 24 hrs by two-fold serial dilution method; outline: as §1
Pseudomonas aeruginosa [17] = assay: Antibacterial activity against Pseudomonas aeruginosa 14-15 after 18 to 24 hrs by two-fold serial dilution method; outline: as §1
Pseudomonas aeruginosa [18] = assay: Antibacterial activity against Pseudomonas aeruginosa 14-16 after 18 to 24 hrs by two-fold serial dilution method; outline: as §1
Staphylococcus aureus [19] = assay: Antibacterial activity against Staphylococcus aureus CMCC 26003 after 18 to 24 hrs by two-fold serial dilution method; outline: as §1
Staphylococcus aureus [20] = assay: Antibacterial activity against methicillin-sensitive Staphylococcus aureus 14-1 after 18 to 24 hrs by two-fold serial dilution method; outline: as §1
Staphylococcus aureus [21] = assay: Antibacterial activity against methicillin-sensitive Staphylococcus aureus 14-3 after 18 to 24 hrs by two-fold serial dilution method; outline: as §1
Staphylococcus aureus [22] = assay: Antibacterial activity against methicillin-sensitive Staphylococcus aureus 14-4 after 18 to 24 hrs by two-fold serial dilution method; outline: as §1
Staphylococcus aureus [23] = assay: Antibacterial activity against methicillin-resistant Staphylococcus aureus 14-4 after 18 to 24 hrs by two-fold serial dilution method
Outline: (§2)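 Agar media, standard twofold serial dilution. MIC is the lowest concentration giving complete inhibition of bacterial growth after incubation at 35 °C for 18–24 h. Ciprofloxacin and levofloxacin were run as comparators.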

Staphylococcus aureus [24] = assay: Antibacterial activity against methicillin-resistant Staphylococcus aureus 14-5 after 18 to 24 hrs by two-fold serial dilution method; outline: as §2
[25] = test system: Staphylococcus epidermidis; assay: Antibacterial activity against methicillin-sensitive Staphylococcus epidermidis 14-2 after 18 to 24 hrs by two-fold serial dilution method; outline: as §1
[26] = test system: Staphylococcus epidermidis; assay: Antibacterial activity against methicillin-resistant Staphylococcus epidermidis 14-21 after 18 to 24 hrs by two-fold serial dilution method; outline: as §2
[27] = test system: Staphylococcus epidermidis; assay: Antibacterial activity against methicillin-resistant Staphylococcus epidermidis 14-22 after 18 to 24 hrs by two-fold serial dilution method; outline: as §2
[28] = test system: Staphylococcus epidermidis; assay: Antibacterial activity against methicillin-resistant Staphylococcus epidermidis 14-37 after 18 to 24 hrs by two-fold serial dilution method; outline: as §2
[29] = test system: Staphylococcus epidermidis; assay: Antibacterial activity against methicillin-resistant Staphylococcus epidermidis 14-39 after 18 to 24 hrs by two-fold serial dilution method; outline: as §2
Streptococcus pneumoniae = assay: Antibacterial activity against methicillin-resistant Streptococcus pneumoniae ATCC 19615 after 18 to 24 hrs by two-fold serial dilution method; outline: as §2
Enterococcus faecium [30] = assay: Antibacterial activity against Enterococcus faecium 14-2 after 18 to 24 hrs by two-fold serial dilution method; outline: as §1
Enterococcus faecium [31] = assay: Antibacterial activity against Enterococcus faecium 14-5 after 18 to 24 hrs by two-fold serial dilution method; outline: as §1
Enterococcus faecium [32] = assay: Antibacterial activity against Enterococcus faecium 14-6 after 18 to 24 hrs by two-fold serial dilution method; outline: as §1
Enterococcus faecalis [33] = assay: Antibacterial activity against Enterococcus faecalis 14-1 after 18 to 24 hrs by two-fold serial dilution method; outline: as §1
Enterococcus faecalis [34] = assay: Antibacterial activity against Enterococcus faecalis 14-2 after 18 to 24 hrs by two-fold serial dilution method; outline: as §1

SMILES	MIC90 [1]	MIC (Escherichia coli [2])	MIC (Escherichia coli [3])	MIC (Escherichia coli [4])	MIC (Escherichia coli [5])	MIC (Escherichia coli [6])	MIC (Klebsiella pneumoniae [7])	MIC (Klebsiella pneumoniae [8])	MIC (Klebsiella pneumoniae [9])	MIC (Klebsiella pneumoniae [10])	MIC (Klebsiella pneumoniae [11])	MIC (Klebsiella pneumoniae [12])	MIC (Klebsiella pneumoniae [13])	MIC (Pseudomonas aeruginosa [14])	MIC (Pseudomonas aeruginosa [15])	MIC (Pseudomonas aeruginosa [16])	MIC (Pseudomonas aeruginosa [17])	MIC (Pseudomonas aeruginosa [18])	MIC (Staphylococcus aureus [19])	MIC (Staphylococcus aureus [20])	also measured
CCO/N=C1/CN(c2nc3c(cc2F)c(=O)c(C(=O)O)cn3[C@@H]2C[C@@H]2F)CC1(C)CNC1CC1 (stereo not given in full)	0.6 µg/mL (≈ 1.26 µM)	2 µg/mL (≈ 4.21 µM)	32 µg/mL (≈ 67.3 µM)	> 128 µg/mL	> 128 µg/mL	> 128 µg/mL	64 µg/mL (≈ 135 µM)	128 µg/mL (≈ 269 µM)	64 µg/mL (≈ 135 µM)	64 µg/mL (≈ 135 µM)	128 µg/mL (≈ 269 µM)	128 µg/mL (≈ 269 µM)	> 128 µg/mL	32 µg/mL (≈ 67.3 µM)	32 µg/mL (≈ 67.3 µM)	128 µg/mL (≈ 269 µM)	64 µg/mL (≈ 135 µM)	64 µg/mL (≈ 135 µM)	0.015 µg/mL (≈ 0.0315 µM)	1 µg/mL (≈ 2.1 µM)	MIC (Staphylococcus aureus [21]): 2 µg/mL (≈ 4.21 µM); MIC (Staphylococcus aureus [22]): 1 µg/mL (≈ 2.1 µM); MIC (Staphylococcus aureus [23]): 4 µg/mL (≈ 8.41 µM); MIC (Staphylococcus aureus [24]): 2 µg/mL (≈ 4.21 µM); MIC [25]: 16 µg/mL (≈ 33.6 µM); MIC [26]: 4 µg/mL (≈ 8.41 µM); MIC [27]: 4 µg/mL (≈ 8.41 µM); MIC [28]: 2 µg/mL (≈ 4.21 µM); MIC [29]: 4 µg/mL (≈ 8.41 µM); MIC (Streptococcus pneumoniae): 0.25 µg/mL (≈ 0.526 µM); MIC (Enterococcus faecium [30]): 4 µg/mL (≈ 8.41 µM); MIC (Enterococcus faecium [31]): 2 µg/mL (≈ 4.21 µM); MIC (Enterococcus faecium [32]): 4 µg/mL (≈ 8.41 µM); MIC (Enterococcus faecalis [33]): 16 µg/mL (≈ 33.6 µM); MIC (Enterococcus faecalis [34]): 1 µg/mL (≈ 2.1 µM)
CCO/N=C1/CN(c2nc3c(cc2F)c(=O)c(C(=O)O)cn3-c2nc(N)c(F)cc2F)CC1CNC1CC1 (stereo not given)	22 µg/mL (≈ 41.4 µM)	4 µg/mL (≈ 7.53 µM)	32 µg/mL (≈ 60.2 µM)	> 128 µg/mL	> 128 µg/mL	> 128 µg/mL	128 µg/mL (≈ 241 µM)	128 µg/mL (≈ 241 µM)	128 µg/mL (≈ 241 µM)	64 µg/mL (≈ 120 µM)	64 µg/mL (≈ 120 µM)	128 µg/mL (≈ 241 µM)	> 128 µg/mL	32 µg/mL (≈ 60.2 µM)	32 µg/mL (≈ 60.2 µM)	128 µg/mL (≈ 241 µM)	128 µg/mL (≈ 241 µM)	128 µg/mL (≈ 241 µM)	0.125 µg/mL (≈ 0.235 µM)	16 µg/mL (≈ 30.1 µM)	MIC (Staphylococcus aureus [21]): 32 µg/mL (≈ 60.2 µM); MIC (Staphylococcus aureus [22]): 32 µg/mL (≈ 60.2 µM); MIC (Staphylococcus aureus [23]): 64 µg/mL (≈ 120 µM); MIC (Staphylococcus aureus [24]): 8 µg/mL (≈ 15.1 µM); MIC [25]: > 128 µg/mL; MIC [26]: 128 µg/mL (≈ 241 µM); MIC [27]: 32 µg/mL (≈ 60.2 µM); MIC [28]: 64 µg/mL (≈ 120 µM); MIC [29]: 64 µg/mL (≈ 120 µM); MIC (Streptococcus pneumoniae): 16 µg/mL (≈ 30.1 µM); MIC (Enterococcus faecium [30]): 64 µg/mL (≈ 120 µM); MIC (Enterococcus faecium [31]): 32 µg/mL (≈ 60.2 µM); MIC (Enterococcus faecium [32]): 128 µg/mL (≈ 241 µM); MIC (Enterococcus faecalis [33]): 128 µg/mL (≈ 241 µM); MIC (Enterococcus faecalis [34]): 4 µg/mL (≈ 7.53 µM)
